# Source: PubChem BioAssay
# Only some compounds are listed: those with a hit (about 0.79% of all), similar ones and a draw of the others.
# mIAP activ = mouse IAP activation. muIAP, CDP-Star luminescence, 30 min; active compounds read high; 1 = vehicle-only enzyme signal, 0 = enzyme-free wells. activation factor at 10 µM. 330,000 compounds, 0.24% hits;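 active = activation factor of at least 2 at 20 µM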
#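 System: mouse IAP enzyme. Reagent: CDP-Star chemiluminescent phosphatase substrate. Benchmarks: DMSO wells, no-enzyme wells. Times: 30 min enzyme-substrate-compound incubation at room temperature. Detection: luminescence from enzymatic CDP-Star hydrolysis. Doses: test compounds delivered from DMSO solution.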
# hIAP block = human IAP inhibition; P09923; purified IAP, CDP-Star luminescence, 30 min; inhibition, % at 10 µM; 330,000 compounds, 0.12% hits; AID 2544;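 active = inhibition reaching a set limit with compound at 10 µM in the primary screen, cut at about 35% in these data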;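 note: plate controls were DMSO wells with enzyme for no effect and no-enzyme buffer wells for full effect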
# Target sequence (P09923 whole entry, looked up): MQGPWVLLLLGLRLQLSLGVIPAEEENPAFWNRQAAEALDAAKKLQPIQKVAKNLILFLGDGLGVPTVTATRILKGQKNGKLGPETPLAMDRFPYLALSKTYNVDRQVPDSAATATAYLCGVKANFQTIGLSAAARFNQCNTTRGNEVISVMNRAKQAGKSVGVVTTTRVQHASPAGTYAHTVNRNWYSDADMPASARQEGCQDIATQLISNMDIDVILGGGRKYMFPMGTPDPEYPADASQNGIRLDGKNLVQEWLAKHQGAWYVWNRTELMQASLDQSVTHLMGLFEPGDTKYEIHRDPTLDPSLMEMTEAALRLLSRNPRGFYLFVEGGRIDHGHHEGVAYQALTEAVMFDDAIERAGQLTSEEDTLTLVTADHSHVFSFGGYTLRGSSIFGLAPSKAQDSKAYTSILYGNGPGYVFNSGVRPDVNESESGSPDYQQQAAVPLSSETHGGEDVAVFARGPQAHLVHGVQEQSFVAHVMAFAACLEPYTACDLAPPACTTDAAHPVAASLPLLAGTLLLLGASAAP
# bIAP activator = intestinal alkaline phosphatase (bovine) activation | purified bovine IAP, CDP-star luminescence, 30 min; active compounds read high; fold of DMSO-control signal, blank-subtracted | activation factor at 20 µM | 200,000 compounds, 0.17% hits;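 active = activation factor of 2 or more at 20 µM, a signal rise over negative controls twice the positive control's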
# bIAP inhibitor = intestinal alkaline phosphatase (bovine) inhibition; AID 1019; 190,000 tested, under 10 active; purified bovine IAP, CDP-star luminescence, 30 min; inhibition, % at 20 µM;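 active = over 50% inhibition of intestinal alkaline phosphatase at 20 µM in the single-dose screen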
#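 Assay system: bovine IAP enzyme; medium: DEA buffer 100 mM, pH 9.8, with MgCl2 1.0 mM, ZnCl2 0.02 mM; doses: 20 µM single dose; incubation: enzyme reaction for 30 min at room temperature; detection: CDP-star luminescence signal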
# hIAP act = human IAP activation. AID 2524. activation factor at 10 µM. purified human IAP, CDP-Star luminescence, 30 min; active compounds read high; 1 = vehicle-only enzyme, 0 = enzyme-free background. 330,000 compounds, 0.16% hits;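 active = activation factor of the enzyme at least 2-fold when tested at 20 µM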
# mIAP inh = mouse IAP inhibition | purified mouse IAP, CDP-Star luminescence, 30 min | inhibition, % at 10 µM | 330,000 compounds, 0.2% hits | AID 2806;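 active = inhibition of at least 40% at 10 µM in the primary screen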;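 note: plate controls were DMSO with enzyme for no effect and no enzyme wells for full effect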
# hIAP act conf = human IAP activation confirmation. activation (%Activity, negative = activation), % at 8.3 µM. shares compounds with hIAP act. 880 compounds, 10% hits. AID 434926. purified IAP, CDP-Star luminescence, 30 min; active compounds read low;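 active = at least twofold enzyme activation in any of six single-dose repeats, which the averaged readout prints as negative percent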
# * hit, by the source's call; . = no result given.
SMILES,mIAP activ,hIAP block,bIAP activator,bIAP inhibitor,hIAP act,mIAP inh,hIAP act conf
CN1C(=O)C(=O)/C(=C(/O)c2ccccc2)C1c1ccc(Br)cc1 (stereo unspecified),1.1,4,.,.,0.96,-8,.
O=C(O)c1ccc2c(c1)C(=O)N(c1cc([N+](=O)[O-])ccn1)C2=O,0.95,-1,.,.,1,5,.
CCN(CC)S(=O)(=O)c1cccc(NC(=O)CC2CCCC2)c1,1,-7,.,.,1.1,-2,.
O=C(N/N=C/c1ccccn1)c1cc(C2CC2)[nH]n1,0.79,-110,1.6,-59,2.1*,21,-22
O=C(COc1ccc(Br)cc1)NCCCn1ccnc1,0.99,-155,.,.,2.6*,1,51
COc1ccc(O)c(/C=N/NC(=O)c2cccc(N3CCCC3=O)c2)c1,1.1,-105,.,.,2*,-10,-1
Cc1ccc(S(=O)(=O)NNC(=O)C(O)(c2ccccc2)c2ccccc2)cc1,0.9,7,0.7,34,0.93,10,.
Nc1ccc(-c2c3ccc(=O)cc-3oc3cc(O)ccc23)cc1C(=O)O,0.74,36*,.,.,0.64,26,64
Cn1c(CN2CCCCC2)nc2cc(NC(=O)c3ccccc3)ccc21,1,11,1,-4,0.89,-1,.
Cc1ccc(O)c(-c2cc(C(=O)NCc3ccc4c(c3)OCO4)[nH]n2)c1,1.3,-106,0.9,6,2.1*,-31,20
CC(C)(C)OC(=O)NCCCC[C@H](NC(=O)c1[nH]cnc1C(=O)Nc1ccc(CNC(=O)OC(C)(C)C)cc1)C(=O)OC(C)(C)C,1,-172,.,.,2.7*,-2,8
O=C(NNc1ncnc2c1cnn2-c1ccc(F)cc1)c1ccco1,0.99,-163,.,.,2.6*,1,-47*
CSCCC(NS(=O)(=O)c1ccccc1F)C(=O)NNC(=O)c1csc(N2CCOCC2)n1 (stereo unspecified),0.71,-164,.,.,2.6*,29,72
COc1cc(C(=O)Nc2nc3ccccc3[nH]2)ccc1OC(F)F,1,-20,.,.,1.2,0,.
CCc1ccc(S(=O)(=O)/N=C2\C=C(NS(=O)(=O)c3ccccc3)C(=O)c3ccccc32)cc1,0.87,36*,.,.,0.64,13,-22
COc1ccc(/C=C(/NC(=O)c2ccco2)C(=O)N2CCCCC2)cc1,0.99,7,.,.,0.93,1,.
O=S(=O)(NC1=NCCC1)c1ccc(F)cc1F,0.99,-17,1,-2,1.2,1,.
Cc1ccc(OC(C)C(=O)Nc2ccccc2C(=O)N2CCN(C)CC2)cc1 (stereo unspecified),1,9,.,.,0.91,0,.
S=c1[nH]nc(-c2ccco2)n1-c1ccccc1Cl,1.2,8,1,3,0.92,-16,.
O=C(/C=C/c1cccs1)NC(=S)NNC(=O)c1ccccc1O,0.69,-137,1.3,-34,2.4*,30,28
Cc1cccc(NS(=O)(=O)c2ccc3[nH]c(=O)oc3c2)c1C,0.98,-8,.,.,1.1,2,.
O=C(c1ccccc1)N1CCN(c2ccc(N3CCOCC3)nn2)CC1,0.99,-2,.,.,1,1,.
CCn1cc(C(=O)NCCCOC)c(=O)c2cc(S(=O)(=O)N3CCCC3)ccc21,0.98,39*,.,.,0.61,2,-23
O=C(Nc1ncn[nH]1)c1ccc(Cl)c(S(=O)(=O)N2CCCCCC2)c1,0.93,-137,1.4,-36,2.4*,7,-14
Cc1ccc(NC(=S)NC(NC(=O)c2ccco2)C(Cl)(Cl)Cl)cc1 (stereo unspecified),2,-10,1,1,1.1,-99,.
SMILES,mIAP activ,hIAP block,bIAP activator,bIAP inhibitor,hIAP act,mIAP inh,hIAP act conf
COc1cccc(CNC(=O)Cn2c(=O)c3cccn3c3ccccc32)c1,0.96,-16,.,.,1.2,4,.
CCCOC(=O)c1ccc(Oc2c(-c3ccc(OC)cc3O)n[nH]c2C)cc1,0.98,-80,1.2,-15,1.8,2,.
CCn1c(C)nc2cc(C(=O)NNC(=S)Nc3ccc(Cl)cc3)ccc21,0.99,-93,.,.,1.9,1,.
O=C(O)C1OC(Oc2c(-c3ccc(O)c(O)c3)oc3cc(O)cc(O)c3c2=O)C(O)C(O)C1O (stereo unspecified),0.6,71*,1,4,0.29,40,32
COc1ccc(S(=O)(=O)NNC(=O)C(=O)NNc2ccccn2)cc1,0.85,-202,.,.,3*,15,6
O=C(Nc1ccccc1O)c1cccc(S(=O)(=O)Nc2ccccc2O)c1,0.8,-72,.,.,1.7,20,.
Cc1ccc(C(=O)N/C(=C\c2ccco2)C(=O)NCCCn2ccnc2)cc1C,1.1,86*,1.2,-24,0.14,-6,-63
COc1ccccc1CNC(=O)CN(c1ccc(C)cc1)S(=O)(=O)c1c(C)noc1C,0.96,38*,.,.,0.62,4,32
COc1ccc(NC(=O)Nc2cccc(OC)c2)cc1,1.7,5,.,.,0.95,-66,.
O=C(CCN1CCN(Cc2ccccc2)CC1)NNC(=O)Nc1cccc(C(F)(F)F)c1,0.95,-102,.,.,2*,4,0
Cc1cccc(OCC(=O)NNC(=O)c2ccc3nc[nH]c3c2)c1,1,-136,.,.,2.4*,0,-117*
O=C(CCCSc1nc(-c2ccco2)cc(C(F)(F)F)n1)NCc1cccs1,0.95,37*,0.9,7,0.63,5,-29
CCOc1cccc(/C=N/NC(=O)c2cc(-c3cccn3C)n[nH]2)c1O,0.79,-162,1.1,-12,2.6*,21,23
CCOc1ccc(C2NC(=O)C(C#N)=C(S)N2c2cccc(C)c2)cc1OC (stereo unspecified),0.93,5,0.9,9,0.95,7,.
CCOc1ccc(NC(=O)NC(C)c2ccc3c(c2)OCO3)cc1 (stereo unspecified),1.2,-8,.,.,1.1,-21,.
O=C1CC(c2ccccc2)n2nc(NC(=O)c3ccccc3)nc2N1 (stereo unspecified),0.97,4,0.9,6,0.96,3,.
COc1cc(/C=C2/CCC/C(=C\c3cc(O)c(OC)c(Cl)c3)C2=O)cc(Cl)c1O,0.64,40*,0.4,.,0.6,36,2
Oc1ccc(-c2cn3ccccc3n2)cc1O,0.97,49*,.,.,0.51,3,12
COC(=O)C(OC(=O)c1ccccc1)C(C)Br (stereo unspecified),1,17,.,.,0.83,0,.
Cc1ccc(CC(=O)Nc2ncc([N+](=O)[O-])s2)cc1,0.92,12,1.1,-9,0.88,8,.
CN(CC(=O)Nc1ccccc1Cl)C(=O)COC(=O)c1cnccn1,1,35*,.,.,0.65,-3,-1
O=[N+]([O-])c1ccc(Nc2ccccc2)c2nonc12,0.8,38*,.,.,0.61,20,-18
COc1ccccc1NC(=O)NNC(=O)c1cc2ccccc2cc1O,0.89,-101,.,.,2*,11,-55
CCCOc1ccc(C(=O)NNC(=S)NC(=O)c2ccccc2[N+](=O)[O-])cc1,0.84,-114,.,.,2.1*,16,-23
Nc1ncc2c(n1)-c1ccccc1CC2,1.1,2,1,-3,0.98,-7,.
CCCCCCc1nc(C(N)=O)c2[nH]c(=O)n(-c3ccc(OCC)cc3)c2n1,1,-131,.,.,2.3*,-3,2
